Laboratory results: ChEMBL document CHEMBL5360535, “Expanding the scope of novel 1,2,3-triazole derivatives as new antiparasitic drug candidates” (RSC Med Chem, 2023)

What was measured:
Leishmania donovani = assay: Antileishmanial activity against Leishmania donovani promastigotes assessed as parasite growth inhibition incubated for 72 hrs by alamar blue staining based assay; format: functional, organism-based
How it was run: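 L. donovani S1 Sudan strain promastigotes were grown at 26 °C in RPMI-1640 (no bicarbonate or pyruvate) with 10% FBS. Compound dilutions were added to cultures at 2 × 10⁶ cells per mL, at final 40, 8 and 1.6 μg mL⁻¹ (footnote: at least six concentrations, each in duplicate). Incubation was 72 h at 26 °C, with Alamar blue read-out. IC50 came from non-linear logistic regression. Experiments were run in triplicate.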

Plasmodium falciparum [1] = assay: Antimalarial activity against chloroquine-resistant Plasmodium falciparum W2 assessed as parasite growth inhibition incubated for 48 hrs by LDH assay; format: functional, organism-based; details: W2, 48 h
How it was run: (§1)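 Asynchronous P. falciparum cultures (2% hematocrit, 2% parasitemia) were exposed to DMSO-dissolved compound dilutions in RPMI-1640. They were held at 37 °C for 48 h in a humidified chamber under 90% N2/5% CO2/5% O2. Growth was read as pLDH activity with Malstat reagent, with medium, RBC and DMSO controls. IC50 came from non-linear logistic dose-response regression, in triplicate.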

Plasmodium falciparum [2] = assay: Antimalarial activity against chloroquine-sensitive Plasmodium falciparum D6 assessed as parasite growth inhibition incubated for 48 hrs by LDH assay; format: functional, organism-based; details: D6, 48 h; how it was run: as §1
[3] = Cytotoxicity against African green monkey Vero cells incubated for 48 hrs by Neutral Red assay; format: toxicity, cell-based, Chlorocebus sabaeus
How it was run: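 Vero cells were maintained in RPMI with 10% heat-inactivated FCS, 0.15% NaHCO₃ and penicillin/streptomycin at 37 °C under 5% CO₂. Confluent monolayers were exposed to various concentrations up to a maximum of 4.75 μg mL⁻¹ for 48 h at 37 °C. Viability was read by Neutral Red uptake, with DMSO as negative control. IC50 was taken from the concentration–response curve.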

[4] = Selectivity index, ratio of IC50 for African green monkey Vero cells to IC50 for Plasmodium falciparum D6; format: toxicity, cell-based; details: read-out: Ratio IC50
How it was run: (§2)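 SI = Vero IC50 (Neutral Red, 48 h) divided by P. falciparum IC50. Parasite IC50 was from asynchronous D6 or W2 cultures (2% hematocrit, 2% parasitemia), with DMSO-dissolved compounds diluted in RPMI-1640. Incubation was 48 h at 37 °C under 90% N₂/5% CO₂/5% O₂, with growth read by pLDH activity (Malstat). Chloroquine and artemisinin were positive controls.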

[5] = Selectivity index, ratio of IC50 for African green monkey Vero cells to IC50 for Plasmodium falciparum W2; format: toxicity, cell-based; details: read-out: Ratio IC50; how it was run: as §2
Plasmodium falciparum [6] = assay: Antiparasitic activity against chloroquine-resistant Plasmodium falciparum W2 infected in red blood cells assessed as inhibition of parasite growth by HRP2 assay; format: functional, organism-based, Red blood cell; details: W2, Erythrocyte

## CC(C)=CCC/C(C)=C/CC/C(C)=C\Cn1cc(CCO)nn1
Leishmania donovani
  IC50: 63 µM
Plasmodium falciparum [1]
  IC50: 2.05 µM
Plasmodium falciparum [2]
  IC50: 2.74 µM
[3]
  IC50 at 48 h: > 15 µM
[4]
  selectivity ratio: > 5.46
[5]
  selectivity ratio: > 7.31

## CC(C)=CCC/C(C)=C/CC/C(C)=C\Cn1cc(C(C)O)nn1 (stereo not drawn)
Leishmania donovani
  IC50: 59.9 µM

## c1ccc(CCCn2cc(-c3ccccc3)nn2)cc1
Leishmania donovani
  IC50: 68.4 µM

## CC(C)=CCC/C(C)=C/CC/C(C)=C/Cn1cc(C(C)O)nn1 (stereo not drawn)
Leishmania donovani
  IC50: 56.7 µM

## CCOC(=O)Cn1cc(C(=O)OC)nn1
Plasmodium falciparum [1]
  IC50: 12.3 µM
Plasmodium falciparum [2]
  IC50: 12.3 µM
[3]
  IC50 at 48 h: > 20.9 µM
[4]
  selectivity ratio: > 1.7
[5]
  selectivity ratio: > 1.7

## CCCc1cn(C/C=C/c2ccccc2)nn1
Plasmodium falciparum [1]
  IC50: 22 µM
Plasmodium falciparum [2]
  IC50: 20.9 µM
[3]
  IC50 at 48 h: > 20.9 µM
[4]
  selectivity ratio: < 1
[5]
  selectivity ratio: < 1

## O=Cn1cc(-c2ccnc3cc(Cl)ccc23)nn1
Plasmodium falciparum [6]
  IC50: 1.4 µM

## CCCc1cn(CCCc2ccccc2)nn1
Plasmodium falciparum [1]
  IC50: 11.3 µM
Plasmodium falciparum [2]
  IC50: 15.3 µM
[3]
  IC50 at 48 h: > 20.7 µM
[4]
  selectivity ratio: > 1.36
[5]
  selectivity ratio: > 1.83

## CC(C)=CCC/C(C)=C/CC/C(C)=C/Cn1cc(CO)nn1
Leishmania donovani
  IC50: 56 µM

## C(=C\c1ccccc1)/Cn1cc(-c2ccccc2)nn1
Plasmodium falciparum [1]
  IC50: 13 µM
Plasmodium falciparum [2]
  IC50: 11.5 µM
[3]
  IC50 at 48 h: > 18.2 µM
[4]
  selectivity ratio: > 1.58
[5]
  selectivity ratio: > 1.4

## O=C(O)c1cn(Cc2ccccc2)nn1
Leishmania donovani
  IC50: 18.7 µM

## COC(=O)c1cn(Cc2ccccc2)nn1
Leishmania donovani
  IC50: 92.1 µM

## CC(C)=CCC/C(C)=C/CC/C(C)=C\Cn1cc(C(C)(C)O)nn1
Leishmania donovani
  IC50: 63.4 µM

## CCCCCCCCc1cn(Cc2ccccc2)nn1
Leishmania donovani
  IC50: 22.1 µM

## CCCCCCCCn1cc(CO)nn1
Plasmodium falciparum [1]
  IC50: 6.63 µM
Plasmodium falciparum [2]
  IC50: 13.3 µM
[3]
  IC50 at 48 h: > 22.5 µM
[4]
  selectivity ratio: > 1.7
[5]
  selectivity ratio: > 3.39

## C[C@@H]1CC[C@H]2[C@@H](C)C(=O)O[C@@H]3O[C@@]4(C)CC[C@@H]1[C@]32OO4 [ARTEMISININ]
[4]
  selectivity ratio: > 179
[5]
  selectivity ratio: > 179

## CCCCCc1cn(C/C=C/c2ccccc2)nn1
Leishmania donovani
  IC50: 74.4 µM

## CC(C)=CCC/C(C)=C/CC/C(C)=C/Cn1cc(CCO)nn1
Leishmania donovani
  IC50: 63 µM

## CCCCCc1cn(CCCc2ccccc2)nn1
Plasmodium falciparum [1]
  IC50: 10.9 µM
Plasmodium falciparum [2]
  IC50: 16.3 µM
[3]
  IC50 at 48 h: > 18.5 µM
[4]
  selectivity ratio: > 1.13
[5]
  selectivity ratio: > 1.7

## CCCCCCCCCCc1cn(Cc2ccccc2)nn1
Plasmodium falciparum [1]
  IC50: 10.7 µM
Plasmodium falciparum [2]
  IC50: 11 µM
[3]
  IC50 at 48 h: > 15.9 µM
[4]
  selectivity ratio: > 1.44
[5]
  selectivity ratio: > 1.48

## CCCCCCCCc1cn(C/C=C/c2ccccc2)nn1
Plasmodium falciparum [1]
  IC50: 10.1 µM
Plasmodium falciparum [2]
  IC50: 10.8 µM
[3]
  IC50 at 48 h: > 16 µM
[4]
  selectivity ratio: > 1.48
[5]
  selectivity ratio: > 1.58

## CCCCCc1cn(C/C=C(\C)CC/C=C(\C)CCC=C(C)C)nn1
Plasmodium falciparum [1]
  IC50: 6.69 µM
Plasmodium falciparum [2]
  IC50: 3.49 µM
[3]
  IC50 at 48 h: > 13.8 µM
[4]
  selectivity ratio: > 3.96
[5]
  selectivity ratio: > 2.07

## CC(C)=CCC/C(C)=C/CC/C(C)=C/Cn1cc(C(C)(C)O)nn1
Leishmania donovani
  IC50: 48.3 µM
Plasmodium falciparum [1]
  IC50: 1.99 µM
Plasmodium falciparum [2]
  IC50: 2.35 µM
[3]
  IC50 at 48 h: > 14.3 µM
[4]
  selectivity ratio: > 6.09
[5]
  selectivity ratio: > 7.2

## c1ccc(Cn2cc(-c3ccccc3)nn2)cc1
Leishmania donovani
  IC50: 85 µM

## CC(C)=CCC/C(C)=C/CC/C(C)=C\Cn1cc(CO)nn1
Leishmania donovani
  IC50: 59.3 µM

## COC(=O)c1cn(CC=C(C)C)nn1
Plasmodium falciparum [1]
  IC50: 23.1 µM
Plasmodium falciparum [2]
  IC50: 24.3 µM
[3]
  IC50 at 48 h: > 24.3 µM
[4]
  selectivity ratio: > 1
[5]
  selectivity ratio: 1.06

## CCCCCCCCCCn1cc(C(=O)OC)nn1
Leishmania donovani
  IC50: 78.5 µM
Plasmodium falciparum [1]
  IC50: 6.73 µM
Plasmodium falciparum [2]
  IC50: 11.2 µM
[3]
  IC50 at 48 h: > 17.8 µM
[4]
  selectivity ratio: > 1.58
[5]
  selectivity ratio: > 2.64
